From PubChem
SF-1 act: SF-1 (human) activation; Q13285; CHO-K1 Gal4-SF-1 LBD luciferase reporter; % increase over DMSO SF-1-specific signal; activation, % at 10 µM; hit rate 1.9% among 65,000; AID 522;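 active = activation above the mean activation of all tested compounds plus 3 SD, cut at about 50% in these data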
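material = CHO-K1 cells with Gal4–hSF-1 LBD chimera plus Gal4-driven luciferase | compound = 10 µM single point, 1% DMSO | incubation = 20 h compound exposure at 37 °C after 1 h cell settling | measured by = SteadyLite luciferase luminescence | evaluation = percent activation relative to DMSO median and mock-transfected background | control set = DMSO negative control and −SF1 background wells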
M1 antagonist: M1 muscarinic receptor (rat) antagonism; AID 628; P08482; B-score at 10 µM; CHO-M1 cells, Fluo-4 calcium, ACh EC80 antagonist mode; active compounds read low; hit rate 3.4% among 64,000;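 active = calcium fluorescence response, raw or row-and-column corrected B-score, differing from the plate sample mean either way at a set confidence level, mostly lower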
M1 ag: activates the M1 muscarinic receptor. CHO-M1 cells, Fluo-4 calcium fluorescence, agonist mode; active compounds read high. B-score at 10 µM. hit rate 3% among 64,000. AID 626;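 active = fluorescence rise, raw or as B-score row- and column-corrected plate score, outside the 99.7% band of its plate's samples, either direction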
S1P3 agonist: agonists of human S1P3 receptor. Q99500. S1P3 NFAT-BLA reporter cells, agonism, FRET ratio; relative to 1 µM S1P, basal subtracted. activation, % at 4.5 µM. hit rate 0.1% among 60,000. AID 373;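 active = activation above the screen-wide mean plus 3 SD, cut at about 4.5% in these data, passing the limit was not always enough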
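Assay system: CHO cells stably expressing human S1P3, Gα16 and NFAT-β-lactamase reporter. Timing: overnight plating, 4 h compound 37 °C, 2 h substrate RT. Signal: β-lactamase FRET emission ratio 460/535 nm. Measure: percent activation versus median 1 µM S1P response, basal-subtracted, per plate. Repeats: primary screen single test, confirmation screen in triplicate.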
S1P1 ag pot: activates or potentiates agonism at human S1P1 receptor | S1P1 CRE-bla cells, forskolin, beta-lactamase FRET, potentiator mode; S1P1 agonist co-added at EC20, 2 nM; 100% = saturating reference agonist, 0% = basal | activation, % at 9.5 µM | hit rate 0.57% among 56,000 | AID 449;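 active = activation above a cutoff set at the mean activation of all tested compounds plus 3 SD, cut at about 54% in these data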;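 also: forskolin at 4 µM as EC80 and the EC20 agonist is SEW2871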
Target sequence (P21453 whole entry, looked up): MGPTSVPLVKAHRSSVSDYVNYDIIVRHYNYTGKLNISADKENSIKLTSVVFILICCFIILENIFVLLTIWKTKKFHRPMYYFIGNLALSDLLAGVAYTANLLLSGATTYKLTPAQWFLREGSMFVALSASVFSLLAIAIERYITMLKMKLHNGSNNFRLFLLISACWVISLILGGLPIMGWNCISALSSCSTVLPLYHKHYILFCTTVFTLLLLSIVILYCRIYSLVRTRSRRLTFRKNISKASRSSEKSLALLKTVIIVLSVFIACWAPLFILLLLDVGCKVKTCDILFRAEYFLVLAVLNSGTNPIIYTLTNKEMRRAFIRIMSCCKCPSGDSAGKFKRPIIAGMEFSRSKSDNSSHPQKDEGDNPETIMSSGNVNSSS
RORA act: activators of human nuclear receptor RORA. CHO-K1 Gal4-RORA LBD luciferase reporter, luminescence; percent increase over mock-subtracted basal signal. activation, % at 10 µM. hit rate 1.5% among 65,000. AID 560;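 active = activation above the mean of all tested compounds plus 3 SD, cut at about 49% in these data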
M1 agonist conf: rat M1 muscarinic agonism, confirmation | fluorescence change (max-min) at 10 µM | AID 1488 | hit rate 19% among 1,700 | CHO-M1 cells, Fluo-4 calcium fluorescence, agonist mode; actives lie on both sides | shares compounds with M1 ag;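 active = fluorescence change differs from the solvent-only DMSO control mean at a set confidence level in both duplicate runs; inconclusive = differs from solvent-only control mean in just one of two runs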;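 also: an EC20 dose of acetylcholine follows compound addition during the same imaging run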
M4 ag counter: rat M4 muscarinic agonism, M1 counter-screen; hit rate 9% among 1,700; fluorescence change (max-min) at 10 µM; CHO M4/Gqi5 cells, Fluo-4 calcium fluorescence, agonist mode; actives lie on both sides; shares compounds with M1 ag; AID 1741;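 active = fluorescence change differing from the plate's solvent-only control wells at 99.7% confidence in both duplicates, whether higher or lower; inconclusive = differs from solvent controls in only one of two duplicates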
Hits are given with their value. Rows were chosen to be rich in hits. Some 8.8% of all compounds tested hit in one or more screens of this group.

For Nc1nc(-c2nc3ccccc3[nH]2)cs1 the results were SF-1 act inactive, M1 antagonist inactive, M1 ag inactive, S1P3 agonist inactive, S1P1 ag pot inactive and RORA act inactive.
`CC(C)(C)c1ccccc1OCCCCCNCCO` gave SF-1 act inactive, M1 antagonist inactive, M1 ag inactive, S1P3 agonist inactive, S1P1 ag pot inactive and RORA act inactive.
For O=C(O)CC(NC(=O)c1ccccc1NC(=O)c1ccccc1)C(=O)O (stereo not given) the results were SF-1 act inactive, M1 antagonist inactive, M1 ag inactive, S1P3 agonist inactive, S1P1 ag pot inactive and RORA act inactive.
Screening COc1ccc(S(=O)(=O)N(C)CC(=O)NC2CC2)cc1 returned SF-1 act inactive, M1 antagonist inactive, M1 ag inactive, S1P3 agonist inactive, S1P1 ag pot inactive and RORA act inactive.
Screening CCCCS(=O)CC(O)COc1ccc(C(C)(C)C)cc1 (stereo not given) returned SF-1 act inactive, M1 antagonist inactive, M1 ag inactive, S1P3 agonist inactive, S1P1 ag pot inactive and RORA act inactive.
`CCn1c(CSc2nccn2C)nc2cc(C(=O)O)ccc21` gave SF-1 act inactive, M1 antagonist inactive, M1 ag 7.2, S1P3 agonist inactive, S1P1 ag pot inactive, RORA act inactive, M1 agonist conf inactive and M4 ag counter inactive.
For Cc1nc(N2CCOCC2)c2cc(-c3ccccc3)sc2n1 the results were SF-1 act inactive, M1 antagonist inactive, M1 ag inactive, S1P3 agonist inactive, S1P1 ag pot inactive and RORA act inactive.
`CC(C)(C)C(=O)C(Oc1cccc2nonc12)n1cncn1` (stereo not given) gave SF-1 act inactive, M1 antagonist inactive, M1 ag inactive, S1P3 agonist inactive, S1P1 ag pot inactive and RORA act inactive.
For CCSc1nnc(CNc2ccc(F)cc2)n1CC1CCCO1 (stereo not given) the results were SF-1 act inactive, M1 antagonist inactive, M1 ag inactive, S1P3 agonist inactive, S1P1 ag pot inactive and RORA act inactive.
For O=C(NCCCc1ccccc1)C1CCN(c2nnc(-n3cccc3)s2)CC1 the results were SF-1 act inactive, M1 antagonist inactive, M1 ag inactive, S1P3 agonist inactive, S1P1 ag pot inactive and RORA act inactive.
Screening COc1ccc(NC(=O)c2ccccc2NC(=O)c2ccco2)c(OC)c1 returned SF-1 act inactive, M1 antagonist inactive, M1 ag 7.7, S1P3 agonist inactive, S1P1 ag pot inactive, RORA act inactive, M1 agonist conf inconclusive and M4 ag counter inactive.
`COc1ccc(NC(=O)CN(C)S(=O)(=O)c2ccc3c(c2)OCCO3)c2ncccc12` gave SF-1 act inactive, M1 antagonist inactive, M1 ag inactive, S1P3 agonist inactive, S1P1 ag pot inactive and RORA act inactive.
Screening O=C(CCNS(=O)(=O)c1cccc2nsnc12)Nc1ccc2c(c1)OCCO2 returned SF-1 act inactive, M1 antagonist inactive, M1 ag inactive and RORA act inactive.
C=CCOc1cccc(C2C(C(=O)c3ccc(C)o3)=C(O)C(=O)N2c2nccs2)c1 (stereo not given) was read as SF-1 act inactive, M1 antagonist inactive, M1 ag 58, RORA act inactive, M1 agonist conf 834 and M4 ag counter 84.
Screening O=C(O)C1(c2cccc(Cl)c2)CCC1 returned SF-1 act inactive, M1 antagonist inactive, M1 ag inactive, S1P3 agonist inactive, S1P1 ag pot inactive and RORA act inactive.
For O=C(NCc1ccc(Cl)cc1)c1cc(-c2ccco2)on1 the results were SF-1 act inactive, M1 antagonist inactive, M1 ag inactive, S1P3 agonist inactive, S1P1 ag pot inactive and RORA act inactive.
`O=C1CC(c2ccc(S(=O)(=O)N3CCN(c4ccccc4)CC3)cc2)CN1` (stereo not given) gave SF-1 act inactive, M1 antagonist inactive, M1 ag inactive, S1P3 agonist inactive, S1P1 ag pot inactive and RORA act inactive.
Screening N#CC(C(=O)OC1CCCCC1)c1nc2ccccc2nc1N1CCOCC1 (stereo not given) returned SF-1 act inactive, M1 antagonist 4.8, M1 ag 72, S1P3 agonist inactive, S1P1 ag pot inactive, RORA act inactive, M1 agonist conf inactive and M4 ag counter inactive.
CCOC(=O)c1cc2c(=O)n3ccccc3nc2n(C(C)C)c1=NC(=O)c1ccncc1 was read as SF-1 act inactive, M1 antagonist inactive, M1 ag 2.5, RORA act inactive, M1 agonist conf inconclusive and M4 ag counter inactive.
For c1cc2c(cc1-c1cnc3n1CCC3)OCCO2 the results were SF-1 act inactive, M1 antagonist inactive, M1 ag 2.6, S1P3 agonist inactive, S1P1 ag pot inactive, RORA act inactive, M1 agonist conf inconclusive and M4 ag counter inactive.
`CCSC1=N/C(=C\c2ccc(C(=O)O)cc2)C(=O)S1` gave SF-1 act inactive, M1 antagonist inactive, M1 ag inactive, S1P3 agonist inactive, S1P1 ag pot inactive and RORA act inactive.
Screening CCN1C2=C(C(=O)CCC2)C(c2ccc(O)cc2)C2=C1CCCC2=O returned SF-1 act inactive, M1 antagonist inactive, M1 ag inactive, S1P3 agonist inactive and RORA act inactive.
COc1cc(NC(=O)c2ccco2)c(OC)cc1NC(=O)c1cc(OC)c(OC)c(OC)c1 was read as SF-1 act inactive, M1 antagonist inactive, M1 ag 11, S1P3 agonist inactive, S1P1 ag pot inactive, RORA act inactive, M1 agonist conf -32 and M4 ag counter inactive.
`CCOC(=O)SC1=N/C(=C\c2ccc(N(C)C)cc2)C(=O)S1` gave SF-1 act inactive, M1 antagonist inactive, M1 ag 10, S1P3 agonist inactive, S1P1 ag pot inactive, RORA act inactive, M1 agonist conf inconclusive and M4 ag counter inconclusive.
For Cc1ccc(N2C(=O)CC3(CC4C=CC3C4)C2=O)cc1 (stereo not given) the results were SF-1 act inactive, M1 antagonist inactive, M1 ag inactive, S1P3 agonist inactive, S1P1 ag pot inactive and RORA act inactive.
For CCOc1nc(NCCc2ccc(OC)c(OC)c2)nc(NC(C)(C)CO)n1 the results were SF-1 act inactive, M1 antagonist inactive, M1 ag 2.1, S1P3 agonist inactive, S1P1 ag pot inactive, RORA act inactive, M1 agonist conf inconclusive and M4 ag counter inactive.
